According to ChEMBL document CHEMBL4396917, “Synthesis and biological evaluation of novel benzylidene-succinimide derivatives as noncytotoxic antiangiogenic inhibitors with anticolorectal cancer activity in vivo” (Eur J Med Chem, 2019):
The source made the active and inactive calls. The rule behind the calls is not given here.

Columns and labels:
Chorioallantoic membrane = assay: Antiangiogenic activity in Leghorn chicken fertilized egg chorioallantoic membrane assessed as impaired neovascularization with absence of vascular networks at 10 nM/egg measured after 48 hrs by CAM assay; type: functional, tissue-based; details: Gallus gallus
Summary of the method: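 Fertile Leghorn eggs incubated at 37.8°C, 40% humidity; window opened on day 7; compound, sunitinib or 0.9% NaCl mixed with DMSO applied on filter paper onto CAM; 48 h incubation, methanol fixation, photography; nascent vessels counted.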

HUVEC [1] = assay: Antiangiogenic activity in HUVEC assessed as inhibition of VEGF-induced capillary like tube formation at 2.5 uM preincubated with VEGF for 20 mins followed by compound addition measured after 6 hrs by matrigel based tube formation assay relative to control; type: functional; details: Homo sapiens
Summary of the method: (§1)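 Matrigel (100 μL) set 1 h at 37°C; 2×10⁴ HUVECs in M200 with 10% FBS added per well plus 10 ng/mL VEGF; compound added after 20 min; incubated 6 h at 37°C, then capillary-like structures photographed.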

HUVEC [2] = assay: Antiangiogenic activity in HUVEC assessed as inhibition of VEGF-induced capillary like tube formation at 5 uM preincubated with VEGF for 20 mins followed by compound addition measured after 6 hrs by matrigel based tube formation assay relative to control; type: functional; details: Homo sapiens; summary of the method: as §1
HUVEC [3] = assay: Cytotoxicity against HUVEC at 1 to 5 uM measured after 48 hrs; type: cell-based; details: human
[4] = Induction of apoptosis in VEGF-stimulated HUVEC assessed as viable cells at 1 uM after 24 hrs by Annexin V-FITC/propidium iodide staining based flow cytometric analysis (reference value: 69.6%); type: cell-based; details: human, read-out: Activity
Summary of the method: (§2)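 HUVECs plated at 5×10^5 per well and treated 24 h with 1, 5, 10 or 20 μM. Detached and adherent cells were pooled, washed in ice-cold PBS and resuspended in fresh medium. 1×10^5 cells were stained with annexin-V-FITC in annexin-V buffer for 20 min in the dark, then PI (50 μg/mL) was added. Read-out by flow cytometry.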

HUVEC [5] = assay: Induction of apoptosis in VEGF-stimulated HUVEC assessed as late apoptotic cells at 10 uM after 24 hrs by Annexin V-FITC/propidium iodide staining based flow cytometric analysis (reference value: 11.3%); type: cell-based; details: human; summary of the method: as §2
[6] = Induction of apoptosis in VEGF-stimulated HUVEC assessed as viable cells at 20 uM after 24 hrs by Annexin V-FITC/propidium iodide staining based flow cytometric analysis (reference value: 69.6%); type: cell-based; details: human, read-out: Activity; summary of the method: as §2
HUVEC [7] = assay: Induction of apoptosis in VEGF-stimulated HUVEC assessed as necrotic cells at 20 uM after 24 hrs by Annexin V-FITC/propidium iodide staining based flow cytometric analysis (reference value: 12.1%); type: cell-based; details: human; summary of the method: as §2
HUVEC [8] = assay: Induction of apoptosis in VEGF-stimulated HUVEC assessed as caspase-3 cleavage at 1 to 20 uM by Western blot analysis; type: cell-based; details: human
HT-29 [9] = assay: Induction of apoptosis in human HT-29 cells assessed as early apoptotic cells at 10 uM after 24 hrs by Annexin V-FITC/propidium iodide staining based flow cytometric analysis (reference value: 1.9%); type: cell-based; details: ht-29, 24 h
HT-29 [10] = assay: Induction of apoptosis in human HT-29 cells assessed as late apoptotic cells at 10 uM after 24 hrs by Annexin V-FITC/propidium iodide staining based flow cytometric analysis (reference value: 13.4%); type: cell-based; details: ht-29, 24 h
HT-29 [11] = assay: Induction of apoptosis in human HT-29 cells assessed as necrotic cells at 20 uM after 24 hrs by Annexin V-FITC/propidium iodide staining based flow cytometric analysis (reference value: 3.9%); type: cell-based; details: ht-29, 24 h
HT-29 [12] = assay: Induction of apoptosis in human HT-29 cells assessed as early apoptotic cells at 5 uM after 48 hrs by Annexin V-FITC/propidium iodide staining based flow cytometric analysis (reference value: 5.3%); type: cell-based; details: ht-29, 48 h
HT-29 [13] = assay: Induction of apoptosis in human HT-29 cells assessed as necrotic cells at 5 uM after 48 hrs by Annexin V-FITC/propidium iodide staining based flow cytometric analysis (reference value: 1.3%); type: cell-based; details: ht-29, 48 h
HT-29 [14] = assay: Induction of apoptosis in human HT-29 cells assessed as PARP cleavage up to 20 uM after 24 to 72 hrs by Western blot analysis; type: cell-based
[15] = target: Vascular endothelial growth factor receptor 2 (Homo sapiens) (UniProt P35968); assay: Inhibition of VEGFR2 in VEGF-stimulated HUVEC assessed as downregulation of STAT3 phosphorylation at Tyr705 residue at 1 to 10 uM pre-incubated for 2 hrs followed by VEGF stimulation and measured after 15 mins by Western blot analysis; type: cell-based
Vascular endothelial growth factor receptor 2 (Homo sapiens), sequence (P35968 whole entry): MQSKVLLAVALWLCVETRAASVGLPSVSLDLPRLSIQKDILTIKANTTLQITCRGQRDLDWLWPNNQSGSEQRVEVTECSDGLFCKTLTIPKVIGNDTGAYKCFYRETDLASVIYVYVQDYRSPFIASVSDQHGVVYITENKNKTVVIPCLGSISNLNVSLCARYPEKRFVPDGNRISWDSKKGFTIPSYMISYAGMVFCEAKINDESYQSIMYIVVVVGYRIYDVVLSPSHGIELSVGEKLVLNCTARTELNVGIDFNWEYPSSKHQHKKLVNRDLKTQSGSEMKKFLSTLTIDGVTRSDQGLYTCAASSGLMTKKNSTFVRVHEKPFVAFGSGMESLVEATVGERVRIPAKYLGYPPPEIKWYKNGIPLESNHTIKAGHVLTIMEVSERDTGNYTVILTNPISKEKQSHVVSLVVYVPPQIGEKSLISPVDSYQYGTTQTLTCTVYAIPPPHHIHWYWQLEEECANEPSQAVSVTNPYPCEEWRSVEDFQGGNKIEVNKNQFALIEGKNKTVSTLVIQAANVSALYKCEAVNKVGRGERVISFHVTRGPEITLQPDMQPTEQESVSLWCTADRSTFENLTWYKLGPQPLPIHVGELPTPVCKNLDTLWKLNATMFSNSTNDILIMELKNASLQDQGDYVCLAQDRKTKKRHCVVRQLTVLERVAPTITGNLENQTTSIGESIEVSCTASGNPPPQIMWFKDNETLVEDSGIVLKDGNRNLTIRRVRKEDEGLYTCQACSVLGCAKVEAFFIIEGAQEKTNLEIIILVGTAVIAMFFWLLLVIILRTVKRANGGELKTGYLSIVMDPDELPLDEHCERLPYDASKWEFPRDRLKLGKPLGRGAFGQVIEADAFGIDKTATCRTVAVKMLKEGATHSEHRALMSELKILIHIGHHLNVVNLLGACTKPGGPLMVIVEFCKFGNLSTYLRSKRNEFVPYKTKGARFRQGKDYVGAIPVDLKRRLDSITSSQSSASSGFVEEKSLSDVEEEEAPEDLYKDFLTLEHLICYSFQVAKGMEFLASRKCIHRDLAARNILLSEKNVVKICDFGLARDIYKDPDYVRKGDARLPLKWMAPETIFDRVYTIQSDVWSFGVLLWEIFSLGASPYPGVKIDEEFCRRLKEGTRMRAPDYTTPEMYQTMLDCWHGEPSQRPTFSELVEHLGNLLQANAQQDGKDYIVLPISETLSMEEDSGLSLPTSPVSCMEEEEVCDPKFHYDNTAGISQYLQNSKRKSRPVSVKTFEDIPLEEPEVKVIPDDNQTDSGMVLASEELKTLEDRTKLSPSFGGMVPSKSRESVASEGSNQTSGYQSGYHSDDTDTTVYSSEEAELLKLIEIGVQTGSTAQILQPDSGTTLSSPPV

HUVEC [16] = assay: Inhibition of Akt/mTOR signalling in VEGF-induced HUVEC assessed as reduction in P70S6K phosphorylation at Thr389 residue pre-incubated for 1.5 hrs followed by VEGF stimulation and measured after 30 mins by Western blot analysis; type: cell-based; details: Homo sapiens
Summary of the method: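 HUVECs were starved overnight, pretreated 1.5 h with 1, 5, 10 or 20 μM, then stimulated with VEGF (50 ng/mL) for 30 min. Lysates were equalized by Bradford assay, about 20 μg protein was resolved on gradient SDS-PAGE and immunoblotted with phospho-specific antibodies. Detection by HRP secondary antibodies and ECL.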

HT-29 [17] = assay: Inhibition of Akt/mTOR signalling in human HT-29 cells assessed as reduction in AKT phosphorylation at Ser473 residue incubated for 24 hrs by immunoblot analysis; type: cell-based
Summary of the method: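 HT29 cells were exposed to the indicated concentrations for 24 h. Cell lysates were then immunoblotted for the phosphorylated proteins.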

HT-29 [18] = assay: Downregulation of HIF1-alpha mRNA expression in human HT-29 cells after 24 hrs by RT-qPCR assay; type: functional, cell-based
Summary of the method: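 HT29 cells treated with 1, 5, 10 or 20 μM for 24 h; total RNA extracted with TRIzol; SYBR Green qPCR, 40 cycles of 5 s at 95°C and 60 s at 60°C in 20-μL reactions.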

[19] = target: Ribosomal protein S6 kinase beta-1 (Homo sapiens) (UniProt P23443); assay: Inhibition of P70S6K (unknown origin) at 10 uM using myelin basic protein as substrate in presence of [gamma-33P]-ATP by scintillation counting analysis relative to control
Ribosomal protein S6 kinase beta-1 (Homo sapiens), sequence (P23443 whole entry, looked up): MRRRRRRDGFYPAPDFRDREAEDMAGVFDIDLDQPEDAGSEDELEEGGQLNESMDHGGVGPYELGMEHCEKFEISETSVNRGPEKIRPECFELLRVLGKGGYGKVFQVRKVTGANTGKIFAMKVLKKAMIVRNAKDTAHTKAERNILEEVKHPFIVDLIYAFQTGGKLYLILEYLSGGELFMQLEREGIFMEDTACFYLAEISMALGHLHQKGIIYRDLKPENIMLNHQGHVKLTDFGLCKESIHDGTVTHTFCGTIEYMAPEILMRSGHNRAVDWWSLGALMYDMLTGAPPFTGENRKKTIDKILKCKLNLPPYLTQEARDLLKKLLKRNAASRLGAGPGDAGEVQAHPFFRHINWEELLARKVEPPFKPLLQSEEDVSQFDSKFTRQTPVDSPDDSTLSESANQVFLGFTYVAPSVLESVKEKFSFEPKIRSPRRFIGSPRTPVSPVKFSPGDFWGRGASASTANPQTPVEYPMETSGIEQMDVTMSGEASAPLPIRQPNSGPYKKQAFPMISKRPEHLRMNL
Summary of the method: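 Radiometric kinase panel run by a contract lab. Kinase (5–10 mU) in 25 mM Tris pH 7.5, 0.02 mM EGTA, 0.66 mg/mL myelin basic protein, magnesium acetate and [γ-33P]-ATP (about 500 cpm/pmol). Started with Mg-ATP mix, 40 min at room temperature, stopped with 3% phosphoric acid. Spotted on P30 filters, washed in 75 mM phosphoric acid and methanol, scintillation counted. Mean ± SD of three independent experiments.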

[20] = Toxicity in mouse xenografted with human HT-29 cells assessed as body weight at 20 to 60 mg/kg, po administered every other day for 3 weeks; type: organism-based; details: in vivo, 504 h
Summary of the method: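 HT29 cells implanted subcutaneously in the right flank of nude mice. At about 100 mm³, mice were randomized to vehicle (0.9% NaCl) or oral compound at 20, 40 and 60 mg/kg, with sunitinib at 40 mg/kg as reference. Body weight and tumor size recorded every other day.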

HT-29 [21] = assay: Antitumor activity against human HT-29 cells xenografted in mouse assessed as reduction in cell proliferation in tumor at 20 to 60 mg/kg, po administered every other day for 3 weeks and measured at 20 days post treatment by Ki-67 staining based assay; type: functional, organism-based
HT-29 [22] = assay: Downregulation of MMP2 expression in human HT-29 cells after 24 hrs by immunoblot analysis; type: functional, cell-based

Q: Which Activity (Chorioallantoic membrane) does the source give for `COc1ccc(NC(=O)c2cccc(/C=C3\CC(=O)N(c4ccc(C)cc4)C3=O)c2)cc1` here?
A: Its Activity is “Active”.

Q: What about the inhibition at 2.5 µM (HUVEC [1]) of the same compound?
A: The inhibition at 2.5 µM was 73%.

Q: What about the inhibition at 5 µM (HUVEC [2]) of the same compound?
A: Its inhibition at 5 µM is 80%.

Q: What about the Activity (HUVEC [3]) of the same compound?
A: The Activity was “Non-Toxic”.

Q: And the viability at 24 h, 1 µM [4]?
A: The viability at 24 h, 1 µM was 72.6%.

Q: And the Activity (HUVEC [5])?
A: The Activity was 11.7%.

Q: What about the viability at 24 h, 20 µM [6] of the same compound?
A: Its viability at 24 h, 20 µM is 74.5%.

Q: And the Activity (HUVEC [7])?
A: Its Activity is 5.6%.

Q: What about the Activity (HUVEC [8]) of the same compound?
A: The Activity was “Non-Toxic”.

Q: And the Activity (HT-29 [9])?
A: The Activity was 1.5%.

Q: What about the Activity (HT-29 [10]) of the same compound?
A: The Activity was 19%.

Q: What about the Activity (HT-29 [11]) of the same compound?
A: The Activity was 2.3%.

Q: What about the Activity (HT-29 [12]) of the same compound?
A: Its Activity is 9.7%.

Q: What about the Activity (HT-29 [13]) of the same compound?
A: Its Activity is 1.1%.

Q: And the Activity (HT-29 [14])?
A: The Activity was “Non-Toxic”.

Q: What about the inhibition [15] of the same compound?
A: The inhibition was “Active”.

Q: And the inhibition (HUVEC [16])?
A: The inhibition was “Dose-dependent effect”.

Q: And the inhibition (HT-29 [17])?
A: The inhibition was “Dose-dependent effect”.

Q: What about the inhibition (HT-29 [18]) of the same compound?
A: The inhibition was “Dose-dependent effect”.

Q: And the inhibition [19]?
A: Its inhibition is 50 to 70%.

Q: What about the Activity [20] of the same compound?
A: Its Activity is “Non-Toxic”.

Q: What about the inhibition (HT-29 [21]) of the same compound?
A: Its inhibition is “Active”.

Q: And the inhibition (HT-29 [22])?
A: Its inhibition is “Dose-dependent effect”.
